Test results as given in publication PMC3697071 (Natural product communications, 2010).
≈ marks a conversion by molar mass, not a printed value.

Assays:
[1] = system: Leishmania donovani promastigotes; experiment: Antileishmanial assay; assay type: cell-based; settings: 72 h; for IC50 / IC90: Leishmania donovani; for IC50: read-out: L. donovani IC50; for IC90: read-out: L. donovani IC90; for L. donovani IC50 / L. donovani IC90: promastigotes
[2] = system: Cryptococcus neoformans ATCC 90113; experiment: Antimicrobial assay; assay type: cell-based; settings: for MIC / IC50: Cryptococcus neoformans; for MIC: ATCC90113, read-out: C. neoformans MIC; for IC50: ATCC90113, read-out: C. neoformans IC50; for C. neoformans MIC: second value of IC50/MIC; for C. neoformans IC50: first value of IC50/MIC
[3] = system: Aspergillus fumigatus ATCC 90906; experiment: Antimicrobial assay; assay type: cell-based; settings: for IC50: Aspergillus fumigatus, ATCC90906, read-out: A. fumigatus IC50; for A. fumigatus MIC: second value of IC50/MIC; for A. fumigatus IC50: first value of IC50/MIC
[4] = system: Candida albicans ATCC 90028; experiment: Antimicrobial assay; assay type: cell-based; settings: for IC50: Candida albicans, ATCC90028, read-out: C. albicans IC50; for C. albicans IC50: first value of IC50/MIC
[5] = system: P. falciparum D6 (chloroquine-sensitive, Sierra Leone); experiment: Antimalarial/parasite LDH assay, D6 clone; assay type: cell-based, Plasmodium falciparum; settings: for IC50: Plasmodium falciparum, D6, read-out: P. falciparum D6 IC50; for P. falciparum D6 IC50: chloroquine-sensitive clone D6
[6] = system: P. falciparum W2 (chloroquine-resistant, Indochina); experiment: Antimalarial/parasite LDH assay, W2 clone; assay type: cell-based, Plasmodium falciparum; settings: for IC50: Plasmodium falciparum, W2, read-out: P. falciparum W2 IC50; for P. falciparum W2 IC50: chloroquine-resistant clone W2
Plasmodium falciparum = experiment: Antimalarial/parasite LDH assay, strains not distinguished in text; assay type: cell-based; settings: for IC50: Plasmodium falciparum, read-out: antiplasmodial IC50; for antimalarial activity against Plasmodium falciparum: result in words
Outline: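 Colorimetric assay of parasite lactate dehydrogenase (pLDH) activity in P. falciparum cultures, run in 96-well format on two strains: Sierra Leone D6 (chloroquine-sensitive) and Indochina W2 (chloroquine-resistant). DMSO served as vehicle control, with artemisinin and chloroquine as drug controls.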

[7] = system: Staphylococcus aureus ATCC 29213; experiment: Antimicrobial assay; assay type: cell-based; settings: for IC50 / MIC: Staphylococcus aureus; for IC50: ATCC29213, read-out: S. aureus IC50; for MIC: ATCC29213, read-out: S. aureus MIC; for S. aureus MIC: second value of IC50/MIC; for S. aureus IC50: first value of IC50/MIC
Outline: (§1)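 Modified CLSI broth susceptibility method. Ciprofloxacin drug control in each assay. […] MIC is the lowest test concentration allowing no detectable growth.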

[8] = system: methicillin-resistant S. aureus ATCC 43300 (MRS); experiment: Antimicrobial assay; assay type: cell-based, Staphylococcus aureus; settings: for IC50 / MIC: Staphylococcus aureus; for IC50: ATCC43300, read-out: MRS IC50; for MIC: ATCC43300, read-out: MRS MIC; for MRS MIC / MRS IC50: methicillin-resistant S. aureus; for MRS MIC: second value of IC50/MIC; for MRS IC50: first value of IC50/MIC
Outline: as §1

[9] = system: Escherichia coli ATCC 35218; experiment: Antimicrobial assay; assay type: cell-based; settings: for IC50: ATCC35218, read-out: E. coli IC50; for E. coli IC50: first value of IC50/MIC
Outline: as §1

[10] = system: Pseudomonas aeruginosa ATCC 27853; experiment: Antimicrobial assay; assay type: cell-based; settings: for IC50: ATCC27853, read-out: P. aureginosa IC50; for P. aureginosa IC50: first value of IC50/MIC
Outline: as §1

[11] = system: Mycobacterium intracellulare ATCC 23068; experiment: Antimicrobial assay; assay type: cell-based; settings: for IC50: ATCC23068, read-out: M. intracellulare IC50; for M. intracellulare MIC: second value of IC50/MIC; for M. intracellulare IC50: first value of IC50/MIC
Outline: as §1

Candida krusei ATCC 6258 = experiment: Antimicrobial assay; assay type: cell-based; settings: for C. krusei MIC: second value of IC50/MIC; for C. krusei IC50: first value of IC50/MIC
[12] = system: monkey kidney fibroblasts (VERO); experiment: Cytotoxicity assay; assay type: cell-based; settings: VERO cells; max dose […] for pure compounds
[13] = system: Candida glabrata ATCC 90030; experiment: Antimicrobial assay; assay type: cell-based; settings: for C. glabrata IC50: first value of IC50/MIC

SMILES | IC50 [1] [mg/L] | IC90 [1] [mg/L] | IC50 [3] [mg/L] | IC50 [4] [mg/L] | IC50 [5] [mg/L] | IC50 [6] [mg/L] | IC50 [7] [mg/L] | IC50 [8] [mg/L] | IC50 ([9]; Escherichia coli) [mg/L] | IC50 ([10]; Pseudomonas aeruginosa) [mg/L] | IC50 ([11]; Mycobacterium intracellulare) [mg/L] | S. aureus MIC [7] [mg/L] | MRS MIC [8] [mg/L] | C. glabrata IC50 [13] | C. krusei IC50 (Candida krusei ATCC 6258) | C. neoformans IC50 [2] | A. fumigatus IC50 [3] | C. albicans IC50 [4] | S. aureus IC50 [7] | MRS IC50 [8] | also measured
C[C@@H]1[C@H](O)[C@@H](C)/C=C/C=C/C=C/C=C/C=C/C=C/C=C/[C@H](O[C@@H]2O[C@H](C)[C@@H](O)[C@H](N)[C@@H]2O)C[C@@H]2O[C@](O)(C[C@@H](O)C[C@@H](O)[C@H](O)CC[C@@H](O)C[C@@H](O)CC(=O)O[C@H]1C)C[C@H](O)[C@H]2C(=O)O [Amphotericin B, reference compound] | 0.13 (≈ 0.141 µM) | 0.3 (≈ 0.325 µM) | 1.29 (≈ 1.4 µM) | 0.43 (≈ 0.465 µM) |  |  |  |  |  |  |  |  |  |  |  |  |  |  |  |  | MIC [2]: 1.25 mg/L (≈ 1.35 µM)
C[C@@H]1CC[C@H]2[C@@H](C)C(=O)O[C@@H]3O[C@@]4(C)CC[C@@H]1[C@]32OO4 [Artemisinin, reference compound] |  |  |  |  | < 0.026 | < 0.026 |  |  |  |  |  |  |  |  |  |  |  |  |  |  | IC50 (Plasmodium falciparum): < 0.026 mg/L
CCN(CC)CCCC(C)Nc1ccnc2cc(Cl)ccc12 (stereo not drawn) [Chloroquine, reference compound] |  |  |  |  | < 0.026 | 0.14 (≈ 0.438 µM) |  |  |  |  |  |  |  |  |  |  |  |  |  |  | 
O=C(O)c1cn(C2CC2)c2cc(N3CCNCC3)c(F)cc2c1=O [Ciprofloxacin, reference compound] |  |  |  |  |  |  | 0.1 (≈ 0.302 µM) | 0.08 (≈ 0.241 µM) | 0.004 (≈ 0.0121 µM) | 0.06 (≈ 0.181 µM) | 0.3 (≈ 0.905 µM) |  |  |  |  |  |  |  |  |  | MIC [7]: 0.25 mg/L (≈ 0.754 µM); MIC [8]: 0.25 mg/L (≈ 0.754 µM); MIC ([9]; Escherichia coli, ATCC35218, read-out: E. coli MIC): 0.008 mg/L (≈ 0.0241 µM); MIC ([10]; Pseudomonas aeruginosa, ATCC27853, read-out: P. aureginosa MIC): 0.25 mg/L (≈ 0.754 µM); MIC ([11]; Mycobacterium intracellulare, ATCC23068, read-out: M. intracellulare MIC): 1 mg/L (≈ 3.02 µM)
CC(C)C1=C(O)C(=O)C2=C(CC[C@H]3C(C)(C)CCC[C@]23C)C1=O [Compound 2, royleanone] |  |  | > 20 | > 20 | > 4.76 | > 4.76 | > 20 | > 20 | > 20 | > 20 | > 20 |  |  |  |  |  |  |  |  |  | IC50 [2]: > 20 mg/L
CC(C)C1=CC2=CC(=O)[C@H]3C(C)(C)CCC[C@]3(C)C2=C(O)C1=O [Compound 3, taxodione] | 0.08 (≈ 0.254 µM) | 0.21 (≈ 0.668 µM) | 8.9 (≈ 28.3 µM) | 12.5 (≈ 39.8 µM) | 1.2 (≈ 3.82 µM) | 1.2 (≈ 3.82 µM) | 1.35 (≈ 4.29 µM) | 1.47 (≈ 4.68 µM) | > 20 | > 20 | 11.9 (≈ 37.8 µM) | 2.5 to 5 | 2.5 |  |  |  |  |  |  |  | C. krusei MIC (Candida krusei ATCC 6258): −; IC50 [2]: 0.58 mg/L (≈ 1.84 µM); MIC [2]: 1.25 mg/L (≈ 3.98 µM); C. neoformans MIC [2]: 1.25 mg/L; A. fumigatus MIC [3]: −; C. albicans MIC ([4]; second value of IC50/MIC): −; MIC [7]: 5 mg/L (≈ 15.9 µM); MIC [8]: 2.5 mg/L (≈ 7.95 µM); M. intracellulare MIC [11]: −; IC50 (Plasmodium falciparum): 1.2 to 4.8 mg/L (≈ 3.82 to 15.3 µM); antimalarial activity against Plasmodium falciparum (Plasmodium falciparum): weak antimalarial activity
CC(C)c1cc2c(cc1O)[C@@]1(C)CCCC(C)(C)[C@@H]1CC2 [Compound 6, ferruginol] | 4 (≈ 14 µM) | 13 (≈ 45.4 µM) | > 20 | > 20 | > 4.76 | > 4.76 | 1.33 (≈ 4.64 µM) | 0.96 (≈ 3.35 µM) | > 20 | > 20 | 14.5 (≈ 50.6 µM) | 2.5 to 5 | 2.5 |  |  |  |  |  |  |  | IC50 [2]: > 20 mg/L; MIC [7]: 2.5 mg/L (≈ 8.73 µM); MIC [8]: 2.5 mg/L (≈ 8.73 µM); M. intracellulare MIC [11]: −
CC(C)c1cc2c(c(O)c1O)[C@@]1(C)CCCC(C)(C)C1=C(O)C2=O [Compound 7, 6-hydroxysalvinolone] |  |  |  |  |  |  |  |  |  |  |  | 5 | 2.5 | −/− (- =Not Active) | −/− (- =Not Active) | 0.96 mg/L | 11.2 mg/L | −/− (- =Not Active) | 1.75 mg/L | 1.56 mg/L | P. falciparum D6 IC50 [5]: 1.8 mg/L; P. falciparum W2 IC50 [6]: 2.5 mg/L; VERO TC50 [12]: 4.5 mg/L; L. donovani IC50 [1]: 3.2 mg/L; L. donovani IC90 [1]: 6.5 mg/L; C. neoformans MIC [2]: 2.5 mg/L; A. fumigatus MIC [3]: −; E. coli IC50 [9]: −/− (=Not Active); P. aureginosa IC50 [10]: −/− (=Not Active); M. intracellulare IC50 [11]: −/− (=Not Active); antimalarial activity against Plasmodium falciparum (Plasmodium falciparum): weak antimalarial activity
CC(CO)c1cc2c(c(O)c1O)[C@@]1(C)CCCC(C)(C)C1=C(O)C2=O (stereo partly drawn) [Compound 8, 6,11,12,16-tetrahydroxy-5,8,11,13-abietatetra-en-7-one] |  |  |  |  |  |  |  |  |  |  |  | 20 | 20 | 14.9 mg/L | 14.5 mg/L | 5.9 mg/L | −/− (- =Not Active) | −/− (- =Not Active) | 6.8 mg/L | 8.44 mg/L | P. falciparum D6 IC50 [5]: 3.0 mg/L; P. falciparum W2 IC50 [6]: 4.8 mg/L; L. donovani IC50 [1]: 12 mg/L; L. donovani IC90 [1]: 22 mg/L; C. glabrata MIC ([13]; second value of IC50/MIC): 20 mg/L; C. krusei MIC (Candida krusei ATCC 6258): 20 mg/L; C. neoformans MIC [2]: 20 mg/L; E. coli IC50 [9]: −/− (=Not Active); P. aureginosa IC50 [10]: −/− (=Not Active); M. intracellulare IC50 [11]: −/− (=Not Active)
CC1=C(C)C2=CC(=O)c3c(O)c4c(c(O)c3[C@@]2(C)CC1)O[C@@H](C)C4 [Compound 9, uncinatone] |  |  |  |  |  |  |  |  |  |  |  |  |  | −/− (- =Not Active) | −/− (- =Not Active) | −/− (- =Not Active) | −/− (- =Not Active) | −/− (- =Not Active) | −/− (=Not Active) | −/− (=Not Active) | L. donovani IC50 [1]: 0.2 mg/L; L. donovani IC90 [1]: 0.9 mg/L; E. coli IC50 [9]: −/− (=Not Active); P. aureginosa IC50 [10]: −/− (=Not Active); M. intracellulare IC50 [11]: −/− (=Not Active); antimalarial activity against Plasmodium falciparum (Plasmodium falciparum): inactive
CC(C)c1cc2c(c(O)c1OC1OCC(O)C(O)C1O)C1(C)CCCC(C)(C)C1CC2 (stereo not drawn) [Compound 10, 11-hydroxy-8,11,13-abietatriene-12-O-β-xylopyranoside] |  |  |  |  |  |  |  |  |  |  |  |  |  | −/− (- =Not Active) | −/− (- =Not Active) | −/− (- =Not Active) | −/− (- =Not Active) | −/− (- =Not Active) | −/− (=Not Active) | −/− (=Not Active) | E. coli IC50 [9]: −/− (=Not Active); P. aureginosa IC50 [10]: −/− (=Not Active); M. intracellulare IC50 [11]: −/− (=Not Active)
N=C(N)c1ccc(OCCCCCOc2ccc(C(=N)N)cc2)cc1 [Pentamidine, reference compound] | 1.4 (≈ 4.11 µM) | 6 (≈ 17.6 µM) |  |  |  |  |  |  |  |  |  |  |  |  |  |  |  |  |  |  | 
